pIC50: −log10 of the molar value. Entries after “also recorded” stand apart in the source; their conditions may differ.
How the values were obtained:
CCR2 = details: Table S5C training set of 3D-QSAR; ref BindingDB; cited from earlier work
[1] = test system: Human diploid fibroblasts (MRC-5); assay: CCK8 viability assay in TGF-β-induced pulmonary fibrosis cell model; assay type: cell-based
In short: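 MRC-5 fibroblasts were seeded at 2000 cells/well and given TGF-β (10 ng mL−1) for 48 h to build the fibrosis model. Test compound was dissolved in DMSO, diluted in DMEM and applied at 0, 1, 1.25, 2.5, 5, 10, 25, 50 and 100 μmol for 48 h, with a reference antifibrotic as positive control. CCK8 (10% volume) was added, plates incubated 3 h in the dark, and A450 read.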

MRC-5 cells = assay: Hydroxyproline content in TGF-β-stimulated MRC-5 cells; assay type: cell-based, human; details: 17 (50 μM), 67 (100 μM), nintedanib (10 μM), 48 hours, vs TGF-β model
In short: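 TGF-β (10 ng mL−1, 48 h) stimulated MRC-5 fibrosis model cells were then exposed to test compound at a single concentration (50 or 100 μM), or to a reference antifibrotic at 10 μM, for 48 h. Hydroxyproline content was compared with the TGF-β-stimulated model.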

COL1A1 = assay: RT-qPCR of COL1A1 mRNA in TGF-β-stimulated MRC-5 cells; assay type: cell-based, human; details: 17 (50 μM), 67 (100 μM), nintedanib (10 μM), 48 hours, vs TGF-β model

Structure (SMILES)	pIC50 (CCR2)	proliferation / 48-hour cell inhibition rate (CCK8) ([1]; TGF-β (10 ng mL^−1) induced MRC-5, 48-hour drug treatment, 0-100 μmol)	cytotoxic effect on the pulmonary fibrosis cell model, comparison ([1]; TGF-β induced MRC-5, 48 h, CCK8)	hydroxyproline (MRC-5 cells)	expression of COL1A1 (COL1A1)
Cc1ccc(-c2ccc3c(c2)C=C(C(=O)Nc2ccc(C[N+](C)(C)C4CCOCC4)cc2)CCC3)cc1 [BDBM50088301]	10.52	–	–	–	–
COC(=O)c1ccc2c(c1)NC(=O)/C2=C(\Nc1ccc(N(C)C(=O)CN2CCN(C)CC2)cc1)c1ccccc1 [nintedanib]	–	effectively suppressed the proliferation; also recorded: concentration-dependent increase in their inhibitory effects	even stronger cytotoxic effect than compound 17	significantly decreased	significantly decreased

Reference: PMC12570389 (RSC Advances, 2025)
